Screens from PubChem BioAssay.
MrgX1 PAM: human MrgX1 positive allosteric modulation, primary screen; MrgX1-HEK293, Fluo-4 calcium flux, FDSS; hits give high values; 310,000 compounds, 0.63% hits; B-score at 10 µM; Q96LB2;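 active = plate-corrected calcium response at least 3 library SD above typical, normal starting fluorescence, not activating the receptor alone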;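 also: compound read alongside a low EC10 to EC30 dose of BAM8-22 agonist; peak minus trough fluorescence over baseline measured at the second addition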
Target sequence (Q96LB2 whole entry, looked up): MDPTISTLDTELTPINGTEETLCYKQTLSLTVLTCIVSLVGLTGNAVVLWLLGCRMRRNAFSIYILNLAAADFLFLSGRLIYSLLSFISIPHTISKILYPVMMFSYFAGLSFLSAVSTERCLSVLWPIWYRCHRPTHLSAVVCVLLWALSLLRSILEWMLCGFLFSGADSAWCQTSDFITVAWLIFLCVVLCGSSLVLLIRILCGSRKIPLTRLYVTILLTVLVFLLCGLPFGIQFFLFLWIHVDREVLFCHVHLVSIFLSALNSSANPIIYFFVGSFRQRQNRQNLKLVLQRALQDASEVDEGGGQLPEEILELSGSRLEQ
RGS4 inh: inhibitors of human RGS4. 310,000 compounds, 0.45% hits. P49798. AID 463165. B-score at 10 µM. HEK293 M3R/RGS4 inducible, Fluo-4 calcium flux; hits give high values; triggered by carbachol at its EC20;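 active = B-score, a plate-corrected calcium signal, over three deviations above library mean, with baseline fluorescence within five deviations of library mean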;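 also: RGS4 expression induced by doxycycline in cells with stable M3 receptor; B-score is computed from the integrated fluorescence ratio over baseline after carbachol; higher B-score means a larger calcium signal and so more RGS4 inhibition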
Target sequence (P49798 whole entry, looked up): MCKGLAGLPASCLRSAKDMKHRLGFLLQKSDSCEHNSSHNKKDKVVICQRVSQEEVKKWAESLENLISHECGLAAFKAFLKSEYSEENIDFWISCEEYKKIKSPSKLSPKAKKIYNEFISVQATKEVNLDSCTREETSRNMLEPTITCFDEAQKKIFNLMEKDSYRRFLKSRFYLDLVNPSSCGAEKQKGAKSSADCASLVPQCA
MrgX1 ag: activates human MrgX1 receptor signaling; Q96LB2; MrgX1-HEK293 cells, Fluo-4 calcium fluorescence, agonist mode; hits give high values; B-score at 10 µM; 310,000 compounds, 0.44% hits;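 active = calcium response B-score plate-corrected fluorescence ratio at least 3 library SD, with starting fluorescence B-score inside 5 SD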
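Test system: Stable human MrgX1 HEK293 cell line | Schedule: Overnight plating before 1 h dye loading | Read-out basis: Baseline-normalised fluorescence change ratio, B-scored | Detection: Kinetic calcium dye fluorescence, Fluo-4 NW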
RGS4 act: RGS4 potentiation or activation. HEK293 M3R/inducible RGS4, carbachol calcium flux Fluo4; hits give low values. B-score at 10 µM. 310,000 compounds, 0.92% hits. AID 463111;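 active = B-score of the integrated calcium signal more than 4 SD below the library mean, with starting fluorescence not abnormally high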;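 also: negative B-score means reduced calcium response which marks RGS4 activation or potentiation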
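Assay system: HEK293 FlpIn-TREx cells, stable M3R, doxycycline-inducible RGS4 / Probe or stimulus: carbachol, ECmax concentration / Times: overnight RGS4 induction, 30 min dye load 37 °C, 20 min compound RT / Signal: kinetic calcium fluorescence imaging with Fluo4-AM dye, 2 µM / Measure: Agonist-evoked peak-minus-minimum fluorescence over baseline, integrated ratio, B score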
MrgX1 antag: blocks BAM8-22 activation of human MrgX1 receptor. Q96LB2. MRGX1-HEK293 calcium flux, Fluo-4, BAM8-22 antagonism; hits give low values. B-score at 10 µM. 310,000 compounds, 1.3% hits. AID 588676;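 active = calcium-response B-score plate-corrected more than 3 library SD below zero, starting fluorescence within 5 deviations, no agonist response on first addition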;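 also: peak minus trough fluorescence over baseline after final BAM8-22 challenge near maximal dose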
MrgX1 ant reconf: human MrgX1 receptor antagonism, re-confirmation screen; shares compounds with MrgX1 antag; MrgX1-HEK293, BAM8-22 calcium flux, Fluo-4; hits give low values; remaining BAM8-22 calcium response % of control (hits give low values), % at 10 µM; 2,300 compounds, 19% hits; AID 602420;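 active = remaining agonist calcium response no higher than 100% minus 3 SD of agonist-only control wells, with starting fluorescence near control levels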;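 also: agonist BAM8-22 given at a near maximal EC90 to ECmax level; peak minus minimum fluorescence divided by baseline after agonist addition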
HEK293 Ca flux: MrgX1 antagonist counter-screen hit in parental HEK293 cells | shares compounds with MrgX1 antag | Fluo-4 calcium fluorescence, FDSS | fluorescence ratio F(max-min)/F0 at 10 µM | 4,000 compounds, 2% hits;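 active = duplicate-averaged calcium fluorescence ratio at least three times the standard deviation of buffer wells, a nonspecific response in parental cells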
HEK293 Ca counter: activity in parental HEK293 cells without MrgX1 | shares compounds with MrgX1 antag | parental HEK293 calcium flux, Fluo-4 fluorescence ratio; hits give high values | fluorescence ratio F(max-min)/F0 at 10 µM | 4,000 compounds, 0.4% hits;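 active = calcium fluorescence ratio, averaged over duplicates, at least 3 SD of the buffer-well ratio, meaning a nonspecific response in receptor-free cells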;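 also: untransfected parental HEK293 lacking MrgX1 used as counterscreen for MrgX1 allosteric activators; fluorescence change taken during the second addition on a kinetic imager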
HEK293 Ca cntr2: activity in parental HEK293 cells lacking MrgX1 receptor; shares compounds with MrgX1 antag; Fluo-4 calcium fluorescence (FDSS); hits give high values; fluorescence ratio F(max-min)/F0 at 10 µM; 4,000 compounds, 8.7% hits; AID 624115;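 active = calcium fluorescence ratio at least three times the spread of buffer wells, meaning a non-specific response in parental cells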
Numbers without * were called inactive; i = inactive; x = no result given. Compounds with a hit are over-represented: about 3.5% of the library has one in this group of screens.

SMILES | MrgX1 PAM | RGS4 inh | MrgX1 ag | RGS4 act | MrgX1 antag | MrgX1 ant reconf | HEK293 Ca flux | HEK293 Ca counter | HEK293 Ca cntr2
O=C(COc1ncnc2sccc12)NC1CCCc2ccccc21 (stereo not given) | i | i | i | i | -7.44* | 79.6%* | i | i | i
Cn1c(N)c(C(=O)COC(=O)[C@@H]2CCCN2S(=O)(=O)c2ccc(Cl)cc2)c(=O)n(C)c1=O | i | i | i | i | -6.06* | i | i | i | i
O=C(Nc1ccc(F)cc1)OCCOc1ccc(Br)cc1 | i | i | i | i | i | x | x | x | x
O=C(O)CCCC(=O)Nc1ccccc1C(=O)O | i | i | i | i | -6.44* | i | i | i | i
CC(=O)c1ccc(NC(=O)Nc2ccncc2)cc1 | i | i | i | i | -6.75* | 81.7%* | i | i | i
COc1ccc(-n2ncc3c(=O)n(Cc4c(F)cccc4Cl)cnc32)cc1 | i | i | i | i | i | x | x | x | x
O=C(NCCc1ccncc1)Nc1cccc(Cl)c1 | i | i | i | i | -4.56* | i | i | i | i
O=C(O)c1ccccc1NS(=O)(=O)c1cccc(-n2sc3ccccc3c2=O)c1 | i | i | i | i | -6.27* | 43.7%* | i | i | i
Cc1ccc(Nc2c3c(nc4ncnn24)CC(C)CC3)cc1 (stereo not given) | i | i | i | i | i | x | x | x | x
CCc1nnc(SCC(=O)Nc2ccc(N3CCOCC3)cc2)n1C | i | i | i | i | -5.64* | i | i | i | i
CCCNC(=S)N1CCN(c2nc(C)nc3sc4c(c23)CCCC4)CC1 | i | i | i | i | i | x | x | x | x
O=C(NCCN1C(=O)S/C(=C\c2ccc(F)cc2)C1=O)c1cccc(S(=O)(=O)N2CCOCC2)c1 | i | i | i | i | i | x | x | x | x
COC(=O)C(NC(=O)c1ccccc1)c1ccccc1 (stereo not given) | i | i | i | i | -9.39* | i | i | i | i
CC(OC(=O)/C=C/c1ccccc1)C(=O)Nc1cccc(C#N)c1 (stereo not given) | i | i | i | i | i | x | x | x | x
Cc1nn(-c2ccccc2)c2nc(-c3ccncc3)cc(C(=O)NCc3ccco3)c12 | i | i | i | i | -5.9* | i | i | i | i
CCCCC1CCC(C(=O)N(C)CC(=O)Nc2cccc(F)c2)CC1 (stereo not given) | i | i | i | i | -5.38* | i | i | i | i
COc1ccc(N2CC(C(=O)Nc3cccc(OC(C)C)c3)CC2=O)cc1 (stereo not given) | i | i | i | i | i | x | x | x | x
Cn1c(=O)c2nnn(/N=C(\c3ccccc3)C3CC3)c2n(C)c1=O | i | i | i | i | -5.08* | 67.7%* | i | i | i
O=C(CSc1nnc(CNC(=O)c2ccccc2)o1)Nc1ccc2c(c1)OCCO2 | i | i | i | i | -5.56* | i | i | i | i
O=C(OC1CCCCC1=O)c1ccc(S(=O)(=O)Nc2ccccc2)cc1 (stereo not given) | i | i | i | i | -5.43* | i | i | i | i
C=CCNC(=O)c1ccc(-n2cccc2)cc1 | i | i | i | i | -7.96* | i | i | i | i
Cc1cccc(NCc2ccc(Br)cc2)n1 | i | i | i | i | i | x | x | x | x
COC(=O)[C@@H]1C[C@@]2(Br)c3ccccc3N(S(=O)(=O)c3ccccc3)[C@H]2N1C(=O)OC | i | i | i | i | -6.04* | i | i | i | 60.8*
C#CCN1C(=O)S/C(=C/c2cc(C)n(CC)c2C)C1=O | i | i | i | i | i | x | x | x | x
CNC(=O)c1c(NC(=O)c2ccc(S(=O)(=O)N3CCCc4ccccc43)cc2)sc2c1CCN(C)C2 | i | i | i | i | -5.5* | i | 0.658* | i | 49*
SMILES | MrgX1 PAM | RGS4 inh | MrgX1 ag | RGS4 act | MrgX1 antag | MrgX1 ant reconf | HEK293 Ca flux | HEK293 Ca counter | HEK293 Ca cntr2
O=C(CSc1nc(-c2ccc(F)cc2)cs1)N1CCOCC1 | i | i | i | i | -9.2* | i | i | i | i
CCOC(=O)C1(Cc2ccccc2)CCCN(CCO)C1 (stereo not given) | i | i | i | i | -5* | i | i | i | i
O=C(CCN1C(=O)c2ccccc2C1=O)Nc1sc2c(c1C(=O)NCc1ccco1)CCCC2 | i | i | i | i | -4.85* | i | i | i | i
O=c1c2ccccc2nc(COc2ccccc2)n1/N=C/c1c[nH]c2ccccc12 | i | i | i | i | i | x | x | x | x
Cc1[nH]c2ccccc2c(=O)c1CN1CCCCC1 | i | i | i | i | -6.81* | i | i | i | i
O=C(CSc1nnnn1C1CCCC1)Nc1ccccc1F | i | i | i | i | i | x | x | x | x
Cn1c(=O)c2c(SCC(=O)N3CCCC3)nc(-c3ccccc3)nc2n(C)c1=O | i | i | i | i | -6.02* | i | i | i | i
CC(=O)N1CCCC1(C(=O)O)c1ccccc1 (stereo not given) | i | i | i | i | i | x | x | x | x
O=C(c1ccco1)N1CCN(Cc2cccc([N+](=O)[O-])c2)CC1 | i | i | i | i | i | x | x | x | x
CC(C)C[C@H](NC(=O)c1nc[nH]c1C(=O)NCCCCCNC(=O)OC(C)(C)C)C(=O)OCc1ccccc1 | i | i | i | i | i | x | x | x | x
O=C(Nc1cccc(O)c1)c1cc(S(=O)(=O)N2CCCC2)ccc1Cl | i | i | i | i | -5.11* | i | i | i | i
Cc1ccc(NC(=O)C2(c3cccs3)CCOCC2)cc1C | i | i | i | i | -4.8* | i | i | i | i
